# Source: PubChem
# The full list was thinned out, with hits kept by preference.
# HCT116 PTEN-null: growth suppression of PTEN-null HCT116, primary screen, cell-based, CellTiter-Glo; AID 827, 2007; viability, % at 10 µM; HCT116 PTEN-null viability, 60 h; hits give low values; hit rate 1.2% among 140,000;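 active = viability at or below a set limit, 4 SD under the median of all tested compounds, cut at about 3.7% in these data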;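 note: PTEN knockout HCT116 line with beta catenin targeted HCT116 as companion control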
# H69AR growth 86K: proliferation blockers of H69AR lung cancer cells, primary screen, cell-based, human, 86K library | viability, % at 10 µM | H69AR lung tumor viability, ATP luminescence, 72 h; hits give low values | AID 598, 2007 | hit rate 6% among 85,000;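 active = viability at or below 40%; inactive = viability above 40%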;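 note: multidrug resistant small cell line overexpressing MRP-1 efflux transporter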
# HUVEC inhibit: inhibitors of HUVEC proliferation, primary screen, cell-based, 384-well; CellTiter-Glo luminescence, 72 h; hits give low values; viability, % at 10 µM (by protocol); hit rate 1.1% among 86,000; AID 648, 2007;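 active = viability at or below 30%; inactive = viability above 30%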
# HCT116 bCat-KO: primary screen for growth suppressors in beta-catenin knockout HCT116 cells (colon tumor, human). HCT116 beta-catenin knockout viability, CellTiter-Glo, 60 h; hits give low values. viability, % at 10 µM. hit rate 1.5% among 140,000;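 active = viability at or under a set limit, the compound median less 4 SD, cut at about 6% in these data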
# Fibroblast inh: antiproliferative effect on LL 47 fibroblasts – human, LL 47 cells, CellTiter-Glo luminescence, primary screen | AID 719, 2007 | viability, % at 10 µM | LL 47 human lung fibroblast viability, ATP luminescence; hits give low values | hit rate 1.1% among 85,000;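 active = viability at or below 50% in the single dose screen; inactive = viability above 50%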;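 note: compound exposure lasted 72 h before the ATP readout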
#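 Test system: LL 47 human lung fibroblasts; Quantity: 1,150 cells/well; Buffer or medium: IMEM plus 15% FBS; Dosing: tenfold compound dosing solution, DMSO at 0.1%; Timing: overnight cell rest, 72 h compound treatment at 37 °C; Detection: ATP-based CellTiter-Glo luminescent readout; Read-out basis: viability percentage against median untreated-cell control; Controls: cell-only wells, no compound.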
# Hits are given with their value; i = inactive; nt = no result given.
SMILES,HCT116 PTEN-null,H69AR growth 86K,HUVEC inhibit,HCT116 bCat-KO,Fibroblast inh
COc1ccccc1NC1=C(C)C(=O)CC1,i,i,i,i,i
Cc1c(C(=O)O)[nH]c2c1C(=O)CC(c1ccc(Cl)cc1)C2 (stereo not drawn),i,i,i,i,i
Cc1sc(NC(=O)CN(Cc2ccccc2)C(=O)C(C)C)c(C(N)=O)c1C,i,nt,nt,i,nt
O=C(Nc1cccc(F)c1)C1CCN(C(=O)c2ccc(Br)cc2)CC1,i,34,i,i,i
Cc1cc(C)n(-c2nc(NCC3CCCO3)c3c4c(sc3n2)COC(C)(C)C4)n1 (stereo not drawn),i,10,i,i,i
COc1ccc(C(C[N+](=O)[O-])C2(c3ccc(OC)c(OC)c3)C(=O)c3ccccc3C2=O)cc1 (stereo not drawn),2.1,nt,nt,2.5,nt
CC1CC(C(F)F)n2nc(C(=O)Nc3sc4c(c3C#N)CCC(C(C)(C)C)C4)nc2N1 (stereo not drawn),i,18,21,i,i
CCOC(=O)Cc1csc(Nc2ccc(Cl)cc2)n1,i,nt,nt,i,nt
COCCn1c(COc2ccc(C)cc2)nc2ccccc21,i,i,i,i,i
CC(C)COc1ccc(C(=O)Nc2ccc(NC(=O)c3ccco3)c(Cl)c2)cc1,i,6.7,i,i,i
CCCc1ccc(S(=O)(=O)NCCc2ccncc2)cc1,i,i,i,i,i
O=C(NCCc1ccccc1)C1CCCN1S(=O)(=O)c1ccc(F)cc1 (stereo not drawn),nt,i,i,nt,i
O=C(O)CC1CCC(=C(Cl)Cl)C1 (stereo not drawn),i,1.3,i,i,i
Cc1ccc(S(=O)(=O)N2CCN(C(=O)CSc3ncc(C(F)(F)F)cc3Cl)CC2)cc1,i,6.2,i,i,i
CCCCOc1ccc(C(=O)NNC(=S)NC(=O)CC)cc1,i,nt,nt,4.5,nt
Cc1cccc(-n2c3nc(=O)[nH]c(=O)c-3cc3c(C)nn(-c4ccccc4)c32)c1,i,nt,nt,i,nt
Cc1cccc(-c2nnc(SCC#N)n2-c2cccc(Cl)c2)c1,i,i,i,i,i
CCCCOc1ccc(-c2cc(C(=O)NNC(=S)NCC)c3ccccc3n2)cc1,1.8,nt,nt,1.6,nt
CC(C)Cn1cc(C(=O)N2CCN(c3ccccn3)CC2)c2c3ccccc3n(C)c2c1=O,i,38,i,i,i
CCOC(=O)c1c(C)nc2c(c1-c1ccccc1)C(=O)c1ccccc1-2,i,nt,nt,i,nt
CCOC(=O)CSc1nc(-c2ccccc2)nc2ccccc12,i,nt,nt,i,nt
CCn1c(SCC(=O)c2cc(OC)ccc2OC)nc2c1c(=O)n(C)c(=O)n2C,nt,i,i,nt,i
COc1cc(/C=C/C(=O)OCC(=O)NC(=O)NC23CC4CC(CC(C4)C2)C3)ccc1OCC#N,i,nt,nt,i,nt
O=C(Nc1cc(C(F)(F)F)ccc1N1CCOCC1)c1ccc(Cl)nc1,i,nt,nt,i,nt
Cc1ccc(C)c2[nH]c(=O)c(CN(Cc3ccco3)S(=O)(=O)c3ccc4c(c3)OCCO4)cc12,i,i,i,i,i
SMILES,HCT116 PTEN-null,H69AR growth 86K,HUVEC inhibit,HCT116 bCat-KO,Fibroblast inh
Cc1ccnc(NS(=O)(=O)c2ccc(NC(=O)Cc3cccs3)cc2)n1,i,i,i,i,i
NC1=NC2(CCCCC2)N=C(Nc2ccc(F)cc2F)N1,i,nt,nt,i,nt
O=C(Nc1cnc2ccccc2c1)c1cccnc1,i,7.7,i,i,i
COc1cc(NC(=O)C2CC(=O)NC3=C2C(=O)CCC3)cc(OC)c1 (stereo not drawn),i,i,i,i,i
CC(NS(=O)(=O)c1ccc(Cl)cc1)C(=O)NCc1ccco1 (stereo not drawn),i,i,i,i,i
Cc1cc(Cl)c(S(=O)(=O)N2CCN(c3cccc(C)c3C)CC2)cc1OCC(N)=O,i,37.7,i,i,i
Cc1ccc(OCCn2c(=O)cnc3ccccc32)cc1,i,19,i,i,i
CCOC(=O)c1[nH]c(C)c(C(=O)Nc2cc(OC)ccc2OC)c1C,i,28,i,i,i
COc1ccc(CCn2c(N3CCN(C)CC3)nc3c2c(=O)[nH]c(=O)n3C)cc1,i,i,i,i,i
Cn1c(SCC(=O)Nc2ccc3c(c2)OCCO3)nnc1-c1ccccn1,i,i,i,i,i
Cc1cccn2c(=O)c(/C=C(\C#N)C(=O)NCc3ccco3)c(N3CCCC(C)C3)nc12 (stereo not drawn),i,nt,nt,i,nt
